The chains are these.
B1: tRNA (parent)
chain: CUCUCGGUAGCCAAGUUGGUUUAAGGCGCAAGACUUUAAUUUAUCACUACGAAAUCUUGAGAUCGGGCGUUCGACUCGCCCCCGGGAGAUUUUUUCCUCGAGCAA

Fewer inactive variants are shown than the library holds.

This data set covers variants of B1. Put plainly: nonsense suppression (GFP-seq) (ratio to wild type); higher = more function; SUP4oc tRNA, yeast GFP reporter sort-seq. A digest of the protocol:
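Each variant's nonsense suppression (GFPSEQ) is a cell-share-weighted bin median GFP/RFP relative to the unmutated parent tRNA. Yeast with genome-integrated tRNA variants from a ~3% random-mutation library, a galactose-driven GFP ochre reporter and RFP were grown in raffinose/galactose medium with 80 mg/L adenine, then sorted into GFP/RFP bins for Illumina sequencing. Variants needed ≥100 reads and ≥30 cells.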
With CUCACGGUAGCCAAGAUGGUUUAAGGCGCAAGACUUUAAUUUAUCACUACGAAAUCUUGAGAUCGGGCGUUCGACUCGCCCCCGGGAGAUUUUUUCCUCGAGCAA [U4A U16A], the nonsense suppression amounted to 0.215.

As for CUCACGGUAGCCAAGGUGGUUUAAGGCGCAAGACUUUAAUUUAUCACUACGAAAUCUUGAGAUCGGGCGUUCGACUCGCCCCCGGGAGAUUUUUUCCUCGAGCAA [U4A U16G], the nonsense suppression turned out to be 0.247.

For CUCACGGUAGACAUGUUGGUUUAAGGCGCAAGACUUUAAUUUAUCACUACGAAAUCUUGAGAUCGGGCGUUCGACUCGCCCCCGGGAGAUUUUUUCCUCGAGCAA [U4A C11A A14U], the nonsense suppression is at most 0.026.

For the variant CUCACGGUAGCCAAGUUGGUUUAAGGCGCAAGACUUUAAUUUAUCACUACGAAAUCUUGAGAUCGGCUGUUCGACUCGCCCCCGGGAGAUUUUUUCCUCGAGCAA [U4A G67C C68U], the nonsense suppression is at most 0.026.

As for CUCACGGUAACCAAGUUGGUGUAAGGCCCAAGACUUUAAUUUAUCACUACGAAAUCUUGAGAUCGGGCGUUCGACUCGCCCCCGGGAGAUUUUUUCCUCGAGCAA [U4A G10A U21G G28C], the nonsense suppression was at most 0.026.

On to CUCACGGUAGCCAAGUUGGUUUAUGGCGCAAGACUUUAAUUUAUCACUACGAAAUCUUGAGAUCGGGCGUUCGACUCGCCCCCGGGAGAUUUUUUCCUCGAGCAA [U4A A24U], for which the nonsense suppression came out at 0.0458.

In the case of CUCACGGUAGCCAUGUUGGUUUAAGGCGCAAGACUUUAAUUUAUCACUACGAAAUCUUGAGAUCGGGCGUUCGACUCGCCCCCGGGAGAUUUUUUCCUCGAGCAA [U4A A14U], the nonsense suppression is 0.0276.

For the variant CUCACGGUAGCCAGGUUGGUUUAAGGCGCAAGACUUUAAUUUAUCACUACGAAAUCUUGAGAUCGGGCGUUCGACUCGCCCCCGGGAGAUUUUUUCCUCGAGCAA [U4A A14G], the nonsense suppression was 0.0942.

In the case of CUCACGGUAGCCAAGUGGGUUUAAGGCGCAAGACUUUAAUUUAUCACUACGAAAUCUUGAGAUCGGGCAUUCGACUCUCCCCCGGGAGAUUUUUUCCUCGAGCAA [U4A U17G G69A G78U], the nonsense suppression is at most 0.026.

Consider CUCACGGUAGCCAAGUUGGCUUAAGGCGCAAGACUUUAAUUUAUCACUACGAAAUCUUGAGAUCGGGCGUUCGACUCGCCCCAGGGAGAUUUUUUCCUCGAGCAA [U4A U20C C83A], for which the nonsense suppression is at most 0.026.

Regarding CUUUCGGUAGCCAAGUUGGUUUAAGGCGCAAGACUUUAAUUUAUCACUACGAAAUCCUGAGAUCGGGCAUUCAACUCGCCCCCGAGAGAUUUUUUCCUCGAGCAA [C3U U57C G69A G73A G85A], the nonsense suppression was at most 0.026.

As for CUCACGGUAGCCAAGUUGGUUGAAGGCGCAAGACUUUAAUUUAUCACUACGAAAUCUUGAGAUCGGGCGUUCGACUCGCCCCCGGGAGAUUUUUUCCUCGAGCAA [U4A U22G], the nonsense suppression came to 0.155.

As for CUCACGGUAGCCAAGUUGGUUUAAGGCGCAAGACUUUAAUUUAUCACUACGAAUUCUUGAGAUCGGGCGUUCGACUCGCCCCCGGGAGAUUUUUUCCUCGAGCAA [U4A A54U], the nonsense suppression is 0.191.

Turning to CUCACGGUAGCCAAGUUGGUUUAAGGCGCAAGACUUUAAUUUAUCACUACGAAAUCUUGAGAUCGGGCGUUCGACUCGCCCCGGGGACAUUUUUUCCUCGAGCAA [U4A C83G G88C], the nonsense suppression is at most 0.026.

With CUCACGGUAGCCAAGUUGGUUUAAGGCGCAAGACUUUAAUUUAUCACUACGAAAUCUUGAGAUCGGGCGUUCGACUUGCCCCCGGGAGAUUUUUUCCUCGAGCAA [U4A C77U], the nonsense suppression is 0.0506.

As to CUCACGGUAGCCAAGUAGGUUUAAGGCGCAAGACUUUAAUUUAUCACUACGAAAUCUUGAGAUCGGGCGUUCGACUCGCCCCCGGGAGAUUUUUUCCUCGAGCAA [U4A U17A], the nonsense suppression turned out to be 0.174.

As to CUCAGGGUAGCCAAGUUGGUUUAAGGCGCAAGACUUUAAUUUAUCACUACGAAAUCUUAAGAUCGGGCGUUCGACUCGCCCCCGGGAGAUUUUUUCCUCGAGCAA [U4A C5G G59A], the nonsense suppression was at most 0.026.

As to CUCACGGUAGCCAAGUUGGUUUAAGGCGCAAGACUUUAAUUUAUCACUACGAAAUCUUGAGAUCGGGCGUUCGACUCGCCCCCGAGAGAUUUUUUCCUCGAGCAA [U4A G85A], the nonsense suppression was found to be 0.0324.

As for CUCACGGUAGCUAAGUUGGUUUAAGGCGCAAGACUUUAAUUUAUCACUACGAAAUCUUGAGAUCGGGCGUUCGACUCGCCCCCGGGAGAUUUUUUCCUCGAGCAA [U4A C12U], the nonsense suppression is at most 0.026.

Take CUCACGGUGGCCAAGUUGGUUUAAGGCGCAAGACUUUAAUUUAUCACUACGAAAUCUUGAGAUCGGGCGUUCUACUGGCCCCCGGUAGAUUUUUUCCUCGAGCAA [U4A A9G G73U C77G G86U]: the nonsense suppression was at most 0.026.

Take CUUUCGGUAGCCAAGUUGGUUUAAGGCGCAAGACGUUAAUUUAUCACUACGAAAUCUUGAAAUCGGGCGUUCGACUCGCCCCCGGGAGAUUUUUUCCUCGAGCAA [C3U U35G G61A]: the nonsense suppression was at most 0.026.

Take CUCACGGUAGCCAAGUUGGUUUAAGGCGCAAGACUUUAAUUUAUCACUACGAAAUCUUGAGAUCGGGCGUUCGACUCGUCCCCGGGAGAUUUUUUCCUCGAGCAA [U4A C79U]: the nonsense suppression turned out to be 0.0353.

On to CUCACGGUAGCCAAGUUGGUAUAAGGCGCAAGACUUUAAUUUAUCACUACGAAAUCUUGAGAUCGUGCGUUCGACUCGCCCCCGGGAGAUUUUUUCCUCGAGCAA [U4A U21A G66U], for which the nonsense suppression was at most 0.026.

On to CUCACGGUAGCCAAGUUGGUUUGAGGCGCAAGACUUUAAUUUAUCACUACGAAAUCUUGAGAUCGGGCGUUCGACUCGCCCCCGGGAGAUUUUUUCCUCGAGCAA [U4A A23G], for which the nonsense suppression worked out at 0.288.

On to CUCACGGUAGCCAAGUUGGUGUAAGGCGCAAGACUUUAAUUUAUCACUACGAAAUCUUGAGAUCGGGCGUUCGACUCGUCCCCGGGAGAUUUUUUCCUCGAGCAA [U4A U21G C79U], for which the nonsense suppression was at most 0.026.

CUCACGGUAGCCAAGUUGUUUUAAGGCGCAAGACUUUAAUUUAUCACUACGAAAUCUUGAGAUCGGGCGUUCGACUCGCCCCCGGGAGAUUUUUUCCUCGAGCAA [U4A G19U]: the nonsense suppression was at most 0.026.

With CUCAAGGUAGCCAAGUUGGUUUAAGGCGCAAGACUUUAAUUUAUCACUACGAAAUCUUGAGAUCGGGCGUUCGACUCGCCCCCGGGAGAUUUUUUCCUCGAGCAA [U4A C5A], the nonsense suppression turned out to be 0.0374.
